Data as given in ChEMBL document CHEMBL1629572 (Antimicrob Agents Chemother, 2009).

Assays:
[1] = target: T1, Neuraminidase (Influenza A virus, UniProt B4URF0); experiment: Inhibition of Influenza A virus (A/Wellington/1/2004(H3N2)) neuraminidase after 30 mins by fluorescence analysis
[2] = target: T1, Neuraminidase; experiment: Inhibition of Influenza A virus (A/duck/Ukraine/1/1963(H3N8)) neuraminidase after 30 mins by fluorescence analysis
[3] = Inhibition of Influenza B virus (B/Yamagata/15/2002(Victoria)) neuraminidase after 30 mins by fluorescence analysis
How it was run: (§1)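 Virus NA source was mixed with compound in 32.5 mM MES-NaOH pH 6.5 with 4 mM CaCl2 and preincubated 10 min at room temperature. Reaction ran 30 min at room temperature with 100 μM (final) 4-MU-NANA. Fluorescence was read at ex 360/em 460 nm, in triplicate. IC50 came from linear regression of residual activity against log concentration, using concentrations giving 10–90% residual activity.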

[4] = target: T1, Neuraminidase; experiment: Inhibition of Influenza A virus (A/duck/England/1/1956(H11N6)) neuraminidase after 30 mins by fluorescence analysis
[5] = Inhibition of Influenza B virus (B/Yamagata/1/2005(Yamagata)) neuraminidase after 30 mins by fluorescence analysis; how it was run: as §1
[6] = Inhibition of Influenza B virus (B/Mie/1/1993(Yamagata)) neuraminidase after 30 mins by fluorescence analysis; how it was run: as §1
[7] = target: T1, Neuraminidase; experiment: Inhibition of Influenza A virus (A/Okinawa/42/2004(H1N1)) neuraminidase after 30 mins by fluorescence analysis
[8] = target: T1, Neuraminidase; experiment: Inhibition of Influenza A virus (A/Yamagata/32/1989(H1N1)) neuraminidase after 30 mins by fluorescence analysis
[9] = Inhibition of Influenza B virus (B/Saitama/01/2005(Yamagata)) neuraminidase after 30 mins by fluorescence analysis; how it was run: as §1
[10] = target: T1, Neuraminidase; experiment: Inhibition of Influenza A virus (A/duck/Memphis/546/1974(H11N9)) neuraminidase after 30 mins by fluorescence analysis
[11] = target: T1, Neuraminidase; experiment: Inhibition of Influenza A virus (A/Tokushima/1/2005(H3N2)) neuraminidase after 30 mins by fluorescence analysis
[12] = target: T1, Neuraminidase; experiment: Inhibition of Influenza A virus (A/Yamagata/57/2002(H1N1)) neuraminidase after 30 mins by fluorescence analysis
[13] = target: T1, Neuraminidase; experiment: Inhibition of Influenza A virus (A/duck/Alberta/60/1976(H12N5)) neuraminidase after 30 mins by fluorescence analysis
[14] = Inhibition of Influenza B virus (B/Aichi/3/2006(Victoria)) neuraminidase after 30 mins by fluorescence analysis; how it was run: as §1
[15] = Inhibition of Influenza B virus (B/Aichi/186/2005(Yamagata)) neuraminidase after 30 mins by fluorescence analysis; how it was run: as §1
[16] = target: T1, Neuraminidase; experiment: Inhibition of Influenza A virus (A/Yamagata/1/2002(H3N2)) neuraminidase after 30 mins by fluorescence analysis
[17] = target: T1, Neuraminidase; experiment: Inhibition of Influenza A virus (A/seal/Massachusetts/1/1980(H7N7)) neuraminidase after 30 mins by fluorescence analysis
[18] = target: T1, Neuraminidase; experiment: Inhibition of Influenza A virus (A/Yamagata/83/2006(H1N1)) neuraminidase after 30 mins by fluorescence analysis
[19] = target: T1, Neuraminidase; experiment: Inhibition of Influenza A virus (A/Kitakyushu/159/1993(H3N2)) neuraminidase after 30 mins by fluorescence analysis
[20] = Inhibition of Influenza B virus (B/Saitama/01/2006(Victoria)) neuraminidase after 30 mins by fluorescence analysis; how it was run: as §1
[21] = Inhibition of Influenza B virus (B/Brisbane/32/2002(Victoria) neuraminidase after 30 mins by fluorescence analysis; how it was run: as §1
[22] = Inhibition of Influenza B virus (B/Yamagata/113/2005(Yamagata)) neuraminidase after 30 mins by fluorescence analysis; how it was run: as §1
[23] = Inhibition of Influenza B virus (B/Malaysia/2506/2004(Victoria)) neuraminidase after 30 mins by fluorescence analysis; how it was run: as §1
[24] = target: T1, Neuraminidase; experiment: Inhibition of Influenza A virus (A/Aichi/2/1968(H3N2)) neuraminidase after 30 mins by fluorescence analysis
[25] = target: T1, Neuraminidase; experiment: Inhibition of Influenza A virus (A/Hiroshima/52/2005(H3N2)) neuraminidase after 30 mins by fluorescence analysis
[26] = target: T1, Neuraminidase; experiment: Inhibition of Influenza A virus (A/Saitama/80/2003(H3N2)) neuraminidase after 30 mins by fluorescence analysis
[27] = Inhibition of Influenza B virus (B/Yamagata/85/2004(Yamagata)) neuraminidase after 30 mins by fluorescence analysis; how it was run: as §1
[28] = target: T1, Neuraminidase; experiment: Inhibition of Influenza A virus (A/Puerto Rico/8/1934(H1N1)) neuraminidase after 30 mins by fluorescence analysis
[29] = tested on: Influenza A virus; experiment: Antiviral activity against Influenza A virus (A/Puerto Rico/8/1934(H1N1)) infected in mouse infection model at 95 ug/kg, itn administered 4 hrs pre-infection and at 4 hrs and 17 hrs post-infection up to 20 days; format: functional, organism-based
[30] = tested on: Influenza A virus; experiment: Antiviral activity against Influenza A virus (A/Puerto Rico/8/1934(H1N1)) infected in mouse infection model at 0.3 umol/kg, itn administered 4 hrs pre-infection and at 4 hrs and 17 hrs post-infection up to 20 days; format: functional, organism-based
How it was run: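 BALB/c females, 5–6 weeks old, were anaesthetised and infected intranasally with 1,500 PFU/mouse A/PR/8/34 in PBS with 0.42% BSA. Three intranasal doses of 0.3 μmol/kg in saline (50 μl) were given at 4 h pre-infection and at 4 h and 17 h post-infection. Survival was read daily for 20 days, 10–12 mice per group.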

[31] = Inhibition of Influenza B virus (B/Akita/9/2003(Victoria)) neuraminidase after 30 mins by fluorescence analysis; how it was run: as §1
[32] = Inhibition of Influenza B virus (B/Yamagata/145/2003(Victoria)) neuraminidase after 30 mins by fluorescence analysis; how it was run: as §1
[33] = target: T1, Neuraminidase; experiment: Inhibition of Influenza A virus (A/Wyoming/03/2003(H3N2)) neuraminidase after 30 mins by fluorescence analysis
[34] = target: T1, Neuraminidase; experiment: Inhibition of Influenza A virus (A/Yamagata/2/2002(H3N2)) neuraminidase after 30 mins by fluorescence analysis
[35] = target: T1, Neuraminidase; experiment: Inhibition of Influenza A virus (A/New Caledonia/20/1999(H1N1)) neuraminidase after 30 mins by fluorescence analysis
[36] = Inhibition of Influenza B virus (B/Tokushima/1/2005(Yamagata)) neuraminidase after 30 mins by fluorescence analysis; how it was run: as §1
[37] = target: T1, Neuraminidase; experiment: Inhibition of Influenza A virus (A/Saitama/07/2006(H3N2)) neuraminidase after 30 mins by fluorescence analysis
[38] = Inhibition of Influenza B virus (B/Shiga/17/2002(Victoria)) neuraminidase after 30 mins by fluorescence analysis; how it was run: as §1
[39] = Inhibition of Influenza B virus (B/Sapporo/29/2005(Yamagata)) neuraminidase after 30 mins by fluorescence analysis; how it was run: as §1
[40] = target: T1, Neuraminidase; experiment: Inhibition of Influenza A virus (A/Aichi/193/2004(H1N1)) neuraminidase after 30 mins by fluorescence analysis
[41] = target: T1, Neuraminidase; experiment: Inhibition of Influenza A virus (A/turkey/Ontario/6,118/1968(H8N4)) neuraminidase after 30 mins by fluorescence analysis
[42] = Inhibition of Influenza B virus (B/Tokushima/1/2003(Victoria)) neuraminidase after 30 mins by fluorescence analysis; how it was run: as §1

T1 sequence (B4URF0 whole entry): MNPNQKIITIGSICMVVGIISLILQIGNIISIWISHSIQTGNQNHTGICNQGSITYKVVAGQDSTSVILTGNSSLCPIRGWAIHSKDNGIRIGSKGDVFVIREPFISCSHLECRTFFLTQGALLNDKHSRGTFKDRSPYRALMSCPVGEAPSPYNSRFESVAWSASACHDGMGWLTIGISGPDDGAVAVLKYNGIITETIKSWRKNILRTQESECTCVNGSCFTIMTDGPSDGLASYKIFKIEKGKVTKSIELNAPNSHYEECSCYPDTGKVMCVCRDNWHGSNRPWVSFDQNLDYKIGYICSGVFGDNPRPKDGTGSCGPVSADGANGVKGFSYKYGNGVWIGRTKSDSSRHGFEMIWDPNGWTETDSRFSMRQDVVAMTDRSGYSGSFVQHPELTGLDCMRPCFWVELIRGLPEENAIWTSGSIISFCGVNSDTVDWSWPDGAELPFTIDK

## CCCCCCCC(=O)OC[C@@H](O)[C@@H](OC)[C@@H]1OC(C(=O)O)=C[C@H](NC(=N)N)[C@H]1NC(C)=O [LANINAMIVIR OCTANOATE]
[1]
  IC50: 157 nM
[2]
  IC50: 1050 nM
[3]
  IC50: 6980 nM
[4]
  IC50: 262 nM
[5]
  IC50: 3630 nM
[6]
  IC50: 6850 nM
[7]
  IC50: 631 nM
[8]
  IC50: 882 nM
[9]
  IC50: 3610 nM
[10]
  IC50: 356 nM
[11]
  IC50: 131 nM
[12]
  IC50: 1170 nM
[13]
  IC50: 1140 nM
[14]
  IC50: 13800 nM
[15]
  IC50: 3550 nM
[16]
  IC50: 56.6 nM
[17]
  IC50: 142 nM
[18]
  IC50: 733 nM
[19]
  IC50: 221 nM
[20]
  IC50: 45500 nM
[21]
  IC50: 9890 nM
[22]
  IC50: 3500 nM
[23]
  IC50: 11100 nM
[24]
  IC50: 164 nM
[25]
  IC50: 69.1 nM
[26]
  IC50: 39.2 nM
[27]
  IC50: 7190 nM
[28]
  IC50: 931 nM
[29]
  Activity: Non-toxic
[30]
  Activity: Non-toxic
[31]
  IC50: 13800 nM
[32]
  IC50: 15900 nM
[33]
  IC50: 114 nM
[34]
  IC50: 46.6 nM
[35]
  IC50: 666 nM
[36]
  IC50: 3710 nM
[37]
  IC50: 63.3 nM
[38]
  IC50: 7680 nM
[39]
  IC50: 3600 nM
[40]
  IC50: 983 nM
[41]
  IC50: 420 nM
[42]
  IC50: 13800 nM
